Laboratory results: ChEMBL document CHEMBL1138075 (Bioorg Med Chem Lett, 2006)
Activity calls are given as the source filed them. The calls are words filed in the database; no cut-off is given here. Square brackets hold non-standard residues; d marks the D form. Peptide text beside a SMILES is read from it. Thz = O=C(O)[C@@H]1CSCN1

Legend:
Glutamate NMDA receptor = experiment: (§1) Displacement of L[3H]glutamate from GluR in rat brain synaptic membrane; format: cell membranes
Outline: (§2)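 Competitive radioligand binding to glutamate receptors: displacement of L-[³H]glutamate from rat brain synaptic membranes, with test concentrations up to 100 μM.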

[1] = target: T1, Glutamate NMDA receptor (Rattus norvegicus) (UniProt P35439+Q00959+Q00960+Q00961+Q62645+Q8VHN2+Q9R1M7); experiment: Displacement of L[3H]glutamate from GluR in rat brain synaptic membrane up to 100 uM; format: cell membranes; outline: as §2
[2] = target: T1, Glutamate NMDA receptor (Rattus norvegicus); experiment: as §1; format: cell membranes; outline: as §2
Hippocampal neurone = experiment: Protection of rat hippocampal neurons from oxygen-glucose deprivation; format: functional, tissue-based; details: Hippocampus
Outline: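 Cultured rat hippocampal neurons were subjected to oxygen-glucose deprivation injury, and neuronal survival was assessed with test agent present.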

[3] = target: T1, Glutamate NMDA receptor (Rattus norvegicus); experiment: Binding affinity to GluR in rat brain synaptic membranes at 100 uM
[4] = target: T1, Glutamate NMDA receptor (Rattus norvegicus); experiment: Protection of rat hippocampal neurons from NMDA excitotoxicity; format: functional, tissue-based; details: Hippocampus
Outline: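 Neuronal death was induced in cultured rat hippocampal neurons by exposure to NMDA (100 µM), and neuronal survival was scored with test agent present.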

`CC1(C)CC[C@H](C(=O)N[C@@H](CCC(=O)O)C(=O)O)N1C(=O)CN` was tested, and the Ki (Glutamate NMDA receptor) was 0.33 µM.
For `CCC[C@@]1(C(=O)N[C@@H](CCC(=O)O)C(=O)O)CCCN1C(=O)CN`, the Activity [1] was “inactive”.
With `NCC(=O)N1CSC[C@H]1C(=O)N[C@@H](CCC(=O)O)C(=O)O` (H-Gly-[Thz]-Glu-OH) the Activity [2] was “inactive”.
`NCC(=O)N1CCC[C@]12CCN([C@@H](CCC(=O)O)C(=O)O)C2=O` was tested, and the Activity [1] was “inactive”.
`C[C@@]1(C(=O)N[C@@H](CCC(=O)O)C(=O)O)CCCN1C(=O)CN` (stereo in doubt; 1) [TROFINETIDE] gave a Ki (Glutamate NMDA receptor) of 31.2 µM.
With `CC1(C)CC[C@@H](C(=O)N[C@@H](CCC(=O)O)C(=O)O)N1C(=O)CN` the Ki (Glutamate NMDA receptor) was 3.79 µM.
For `NCC(=O)N1CCC[C@H]1C(=O)N[C@H](CCC(=O)O)C(=O)O`, the Activity (Hippocampal neurone) was “Active”, the Activity [3] was “inactive” and the Activity [4] was “Active”.
In the case of `NCC(=O)N1CCC[C@@H]1C(=O)N[C@@H](CCC(=O)O)C(=O)O`, the Activity (Hippocampal neurone) is reported as “Active”, the Activity [3] is reported as “inactive” and the Activity [4] is reported as “Active”.
With `CC1(C)SC[C@@H](C(=O)N[C@@H](CCC(=O)O)C(=O)O)N1C(=O)CN` the Activity [2] was “inactive”.
